Data published in the RNAGym collection of RNA variant scans (doi:10.1126/science.aae0568).
Fewer inactive variants are shown than the library holds.

B1: tRNA (parent)
chain: GUUCCGUUGGCGUAAUGGUAACGCGUCUCCCUCCUAAGGAGAAGACUGCGGGUUCGAGUCCCGUACGGAACG

Variants of: B1
Test: yeast fitness relative to wild type (ratio to wild type); higher = fitter; tRNA-Arg(CCU), competitive growth, 37 C, YPD
How it was run: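 Start and end populations of a pooled competition were compared by 100-nucleotide paired-end sequencing of gene amplicons. The Saccharomyces cerevisiae strains carried tRNA-Arg(CCU) gene variants at the native genomic locus, synthesised with a 3% per-site mutation rate at 69 sites, and competed in YPD at 37°C for 24 hours in six parallel replicates. Darwinian fitness relative to wild type was based on the change in genotype frequencies. Genotypes required ≥ 100 starting reads, and estimates < 0.5 were set to 0.5.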

First: C24U A69G
Second: C24G C29U G50A
The yeast fitness of the first is higher: 0.998 for the first, at most 0.5 for the second.

Going from C24G U53G A57G to C24U A42G C49G C61G, the yeast fitness rises from 0.545 to 0.627.

C24U C31G U32A A43C and C24U A37G A43G C49A cannot be ordered by yeast fitness: at most 0.5 for the first, at most 0.5 for the second.

Going from C24U C30A U35C U59C G63A to C24U A57G A65U, the yeast fitness rises from at most 0.5 to 0.513.

Compared with C24G A40C A45U, C24G C27U C33U G50C G63A G68A is higher in yeast fitness: at most 0.5 for the first, 0.528 for the second.

First: C24G G39C C60U A65U
Second: C24G C31A C33U U35A A57G
The yeast fitness of the first is lower: at most 0.5 for the first, 0.529 for the second.

C24G G25A C30G and C24G C34G A69U cannot be ordered by yeast fitness: at most 0.5 for the first, at most 0.5 for the second.

Compared with C24G G25A, C24U A45G is higher in yeast fitness: 0.852 for the first, 1.03 for the second.

C24G C31U C55A and C24G U28C A43U C60A cannot be ordered by yeast fitness: at most 0.5 for the first, at most 0.5 for the second.

C24G A36G C61A and C24G A36G U64C A65U cannot be ordered by yeast fitness: at most 0.5 for the first, at most 0.5 for the second.

First: C24U A36C A45U
Second: C24G A36G U53A
The yeast fitness of the first is lower: 0.513 for the first, 0.555 for the second.

First: C24U C31G A37G
Second: C24A U54C
The yeast fitness of the first is lower: 0.529 for the first, 0.634 for the second.

Going from C24A U32A G50C to C24G A70C, the yeast fitness rises from at most 0.5 to 0.666.

Compared with C24G A36G A45G A65U, C24G C34G is higher in yeast fitness: at most 0.5 for the first, 0.55 for the second.

Going from C24G C30G C31U U35A A36U G44A G63C to C24A U35G G52A U64A, the yeast fitness falls from 0.86 to 0.514.

Compared with C24U C46G U54C C62A, C24G U59G A65U is higher in yeast fitness: at most 0.5 for the first, 0.659 for the second.

First: C24G C27U A37G
Second: C24G C31G A36G A65U
The yeast fitness of the first is higher: 0.536 for the first, at most 0.5 for the second.

Compared with C24G C46A, C24G C46U is lower in yeast fitness: 0.937 for the first, 0.654 for the second.

Compared with C24U A45G C49U, C24U C30A G50A is lower in yeast fitness: 0.931 for the first, 0.587 for the second.

C24G A36C A57C A69U A70C and C24G A43C C46G U53G C61U cannot be ordered by yeast fitness: at most 0.5 for the first, at most 0.5 for the second.

C24G C66U A69C and C24G C34G G44C cannot be ordered by yeast fitness: at most 0.5 for the first, at most 0.5 for the second.

C24A U26A C55A and C24U C27U U53G C60A A70G cannot be ordered by yeast fitness: at most 0.5 for the first, at most 0.5 for the second.

C24G C30U U32A A45G C62U and C24U C27G U47C G56C U64C G68C cannot be ordered by yeast fitness: at most 0.5 for the first, at most 0.5 for the second.

First: C24U G25C C30G G50C G56A C66U
Second: C24U A40G
The yeast fitness of the first is lower: at most 0.5 for the first, 0.72 for the second.

C24U A43G C60A and C24G G38C C46A cannot be ordered by yeast fitness: at most 0.5 for the first, at most 0.5 for the second.

C24U A43U U47G and C24A U26G C61U cannot be ordered by yeast fitness: at most 0.5 for the first, at most 0.5 for the second.

Compared with C24G A42U, C24G G44C G68U is higher in yeast fitness: 0.559 for the first, 0.663 for the second.

C24U A40U G68U A70C and C24G U35G C66U cannot be ordered by yeast fitness: at most 0.5 for the first, at most 0.5 for the second.

C24U C27A G50U and C24G C55U G67C cannot be ordered by yeast fitness: at most 0.5 for the first, at most 0.5 for the second.

First: C24U C46A A65G
Second: C24U A36G U64A
The yeast fitness of the first is higher: 0.7 for the first, 0.595 for the second.

Going from C24U A37G to C24G G41A G44A U53A C66U, the yeast fitness falls from 0.708 to at most 0.5.

First: C24G U35A G48C
Second: C24U C31A
The yeast fitness of the first is lower: at most 0.5 for the first, 0.786 for the second.

First: C24G C34U U35A A65U
Second: C24G A37G A43U C62G
The yeast fitness of the first is lower: 0.578 for the first, 0.77 for the second.

C24G C29A G50C A57C and C24G C31A U64A cannot be ordered by yeast fitness: at most 0.5 for the first, at most 0.5 for the second.

First: C24G G25C U35A G52A
Second: C24U A37U A40U
The yeast fitness of the first is lower: at most 0.5 for the first, 0.568 for the second.

C24U A40C G52C G67A and C24G U28G C46G G67U cannot be ordered by yeast fitness: at most 0.5 for the first, at most 0.5 for the second.

Going from C24G C31G A36G G44A A69G to C24U C29A, the yeast fitness rises from at most 0.5 to 0.656.

Compared with C24U C29U, C24G G51C is lower in yeast fitness: 0.859 for the first, 0.537 for the second.

First: C24G G25C A45G C60A
Second: C24G A37C A57U
The yeast fitness of the first is higher: 0.617 for the first, at most 0.5 for the second.

Compared with C24A U28C, C24G U54G C55G C62U is lower in yeast fitness: 0.568 for the first, at most 0.5 for the second.

Going from C24A U26C U54A C60U A69C to C24U C60A G63A, the yeast fitness falls from 0.819 to at most 0.5.

First: C24U A45U A65G
Second: C24U A36G C55G
The yeast fitness of the first is higher: 0.623 for the first, at most 0.5 for the second.

Compared with C24G U26C, C24G C49G A70U is lower in yeast fitness: 0.688 for the first, at most 0.5 for the second.

Compared with C24G U54C G68C, C24U C60A C66G is higher in yeast fitness: at most 0.5 for the first, 0.606 for the second.

First: C24G U26A C33U U54A
Second: C24G C30A U47C G63A
The yeast fitness of the first is higher: 0.609 for the first, at most 0.5 for the second.

First: C24U C33G C34U A57U
Second: C24G C30A G44C U47C
The yeast fitness of the first is higher: 0.583 for the first, 0.567 for the second.

C24U C34G A40U G67A and C24G C29G C33U cannot be ordered by yeast fitness: at most 0.5 for the first, at most 0.5 for the second.

C24G C27U A40U U59C and C24A U26A C31A C62A cannot be ordered by yeast fitness: at most 0.5 for the first, at most 0.5 for the second.

First: C24U A36U C49G
Second: C24G A36U
The yeast fitness of the first is higher: 0.544 for the first, at most 0.5 for the second.

Compared with C24G A36C, C24G U28G C33U A42U G50A is lower in yeast fitness: 0.531 for the first, at most 0.5 for the second.

First: C24U A36C G44C C62A
Second: C24G C33U A70G
The yeast fitness of the first is higher: 0.752 for the first, at most 0.5 for the second.

Compared with C24U C34G A40G, C24G G68A is higher in yeast fitness: at most 0.5 for the first, 0.653 for the second.

Going from C24U C61G G63C to C24G U32G A36G C60A A65U, the yeast fitness falls from 0.537 to at most 0.5.

Compared with C24G C66A, C24U A37C G50C is lower in yeast fitness: 0.576 for the first, 0.547 for the second.

C24G A45U G67A and C24G A37G C55U cannot be ordered by yeast fitness: at most 0.5 for the first, at most 0.5 for the second.

C24G C27U C33U G50C A69U and C24U C27U A40G G44A cannot be ordered by yeast fitness: at most 0.5 for the first, at most 0.5 for the second.

First: C24G U28C
Second: C24G G25A C31G
The yeast fitness of the first is lower: 0.508 for the first, 0.703 for the second.

Going from C24U C29A A40G to C24G C33U U47G, the yeast fitness falls from 0.514 to at most 0.5.

First: C24G G48C A57G G68C
Second: C24U A36G G58C C66G G68A
The yeast fitness of the first is lower: at most 0.5 for the first, 0.569 for the second.

Going from C24G G25C C30G U32C G67C to C24G C46U A70U, the yeast fitness rises from at most 0.5 to 0.642.

Compared with C24G C29G A37G G52A C62U, C24U C55U U59A is higher in yeast fitness: at most 0.5 for the first, 0.535 for the second.

C24G A36C A40C A42U and C24U A45G C46G C55G A69C cannot be ordered by yeast fitness: at most 0.5 for the first, at most 0.5 for the second.

First: C24G G39C A57G A65G
Second: C24G G25C C30G U32C A70C
The yeast fitness of the first is lower: at most 0.5 for the first, 0.533 for the second.

C24G C49U C55G and C24G C31A A42G A43U cannot be ordered by yeast fitness: at most 0.5 for the first, at most 0.5 for the second.

Compared with C24G C27U C62U A70U, C24U C49G C66A is higher in yeast fitness: at most 0.5 for the first, 0.593 for the second.

C24G G50A C55G and C24G A42U C49U cannot be ordered by yeast fitness: at most 0.5 for the first, at most 0.5 for the second.

C24G U28G C33U A42U G50A A70U and C24G U64A A70C cannot be ordered by yeast fitness: at most 0.5 for the first, at most 0.5 for the second.

Going from C24G U26A U35A C55U A65G A69C to C24U C27G G63A, the yeast fitness rises from at most 0.5 to 0.536.

First: C24G C30U C34A G51A
Second: C24U C31A C33A C34U C46A C62U G67A
The yeast fitness of the first is higher: 0.542 for the first, at most 0.5 for the second.

Going from C24G C31G A43U to C24U C27U A40G, the yeast fitness falls from 0.596 to 0.563.

C24A U32C G39C A70C and C24U C29U A36C A42U C66A cannot be ordered by yeast fitness: at most 0.5 for the first, at most 0.5 for the second.

Compared with C24U C33U C34A, C24U C27G G38C A57U C60A C62G is lower in yeast fitness: 0.555 for the first, at most 0.5 for the second.

First: C24G C34G U53A
Second: C24G G50A
The yeast fitness of the first is lower: 0.552 for the first, 0.616 for the second.

Going from C24G G50C to C24U C46U C60U, the yeast fitness falls from 0.543 to 0.513.

Going from C24U C46G A65U to C24G C30A C62G, the yeast fitness falls from 0.782 to at most 0.5.

Going from C24U C34G A69U to C24U C34U A70G, the yeast fitness rises from 0.506 to 0.592.

First: C24U A70G
Second: C24U A40G C60U A65C
The yeast fitness of the first is higher: 0.887 for the first, at most 0.5 for the second.

First: C24U C34U C61U
Second: C24U C33U C34G A40U
The yeast fitness of the first is higher: 0.545 for the first, at most 0.5 for the second.

Compared with C24U C31A U54C A57U, C24G C33U A37U C49G U64C is lower in yeast fitness: 0.547 for the first, at most 0.5 for the second.

Going from C24G U53G to C24U C27U C29G G38C A42C, the yeast fitness rises from at most 0.5 to 0.577.

C24U C46U G51C and C24U C27A C30U G68C cannot be ordered by yeast fitness: at most 0.5 for the first, at most 0.5 for the second.

Going from C24U C55A G56A to C24G A65U, the yeast fitness rises from 0.555 to 0.742.

Going from C24U C55U G68C to C24G A45G, the yeast fitness rises from 0.552 to 0.637.

C24G A45U gave a yeast fitness of 0.557.
